{"source": "paper PMC2225614", "about": "(The Journal of General Physiology, 2001)", "key": {"[1]": {"biological_target": "T1, α-subunit of the bovine retinal rod CNG channel (RETα) (Bos taurus, UniProt Q00194)", "T1 sequence (Q00194 1-690)": "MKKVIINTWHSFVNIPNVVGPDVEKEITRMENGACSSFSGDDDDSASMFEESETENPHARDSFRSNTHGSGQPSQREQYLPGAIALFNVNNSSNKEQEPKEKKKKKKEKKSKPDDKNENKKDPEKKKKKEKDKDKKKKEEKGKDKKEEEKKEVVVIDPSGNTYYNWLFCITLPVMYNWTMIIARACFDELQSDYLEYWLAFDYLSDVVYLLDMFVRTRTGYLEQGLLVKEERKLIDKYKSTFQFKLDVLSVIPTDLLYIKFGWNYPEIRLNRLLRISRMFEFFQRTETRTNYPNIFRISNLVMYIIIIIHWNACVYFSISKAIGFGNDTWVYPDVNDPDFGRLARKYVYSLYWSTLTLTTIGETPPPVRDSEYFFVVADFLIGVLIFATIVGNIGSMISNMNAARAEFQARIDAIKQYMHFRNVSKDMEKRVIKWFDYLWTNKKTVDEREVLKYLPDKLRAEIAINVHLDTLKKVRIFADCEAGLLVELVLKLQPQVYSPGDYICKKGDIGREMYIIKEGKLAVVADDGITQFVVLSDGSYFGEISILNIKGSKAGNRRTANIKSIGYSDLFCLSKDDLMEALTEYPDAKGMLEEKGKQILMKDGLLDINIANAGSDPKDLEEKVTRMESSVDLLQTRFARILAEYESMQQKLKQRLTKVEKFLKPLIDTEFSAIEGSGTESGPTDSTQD", "type": "biochemical", "details": "for Ki: Ki (apparent affinity)", "in_short": "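RETα was expressed in oocytes from 50 nl of 50 ng/μl RNA. Inside-out patches were held at −75 mV in symmetrical NaCl/EGTA/EDTA/HEPES, pH 7.5, with solution exchange within 50 ms. Current was normalized to Imax: residual current after 1 min preexposure then 2 mM cGMP, or steady-state current with compound added during 2 mM cGMP. Ki and Hill coefficient came from a modified Hill fit; τa from single-exponential fits; mean ± SEM.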"}, "[2]": {"biological_target": "T1, α-subunit of the bovine retinal rod CNG channel (RETα)", "type": "biochemical", "details": "for opening allosteric constant (L): L = Po/(1 − Po)"}, "[3]": {"system": "CHM17 (RETα with the OLFα cyclic nucleotide–binding domain)", "test": "Genistein inhibition of closed chimeric channel CHM17", "type": "biochemical, bovine/rat", "details": "closed channels", "in_short": "(§1)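 Chimeric RETα/OLFα channels were expressed in Xenopus oocytes (50 nl of 50 ng/μl RNA, 2–7 d), and the vitelline membrane was removed. Inside-out patches were bathed in symmetrical 115 mM NaCl, 5 mM EGTA, 1 mM EDTA, 5 mM HEPES, pH 7.5, held at −75 mV. Test compound was preapplied 1 min to closed channels, then saturating 2 mM cGMP; residual current normalized to Imax.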"}, "[4]": {"system": "CHM 15 (switched NH2-terminal domain through part of S1)", "test": "Genistein inhibition of closed chimeric channel CHM 15", "type": "biochemical, bovine/rat", "details": "closed channels; behaved like parent channel", "in_short": "as §1"}, "[5]": {"system": "CHM12 (RETα except for mid-S1 through S4)", "test": "Genistein inhibition of closed chimeric channel CHM12", "type": "biochemical, bovine/rat", "details": "closed channels", "in_short": "as §1"}, "[6]": {"biological_target": "T2, CHM23 (OLFα with RETα part of pore, S6 and part of C-linker) (Rattus norvegicus, UniProt Q00195, C329S/E325K/E350S/F357A/H396Q/I327V/I356V/K348R/K390R/L353F/Q399H/T383A/V373I/V394I)", "T2 sequence (Q00195 1-664 E325K/I327V/C329S/K348R/E350S/L353F/I356V/F357A/V373I/T383A/K390R/V394I/H396Q/Q399H)": "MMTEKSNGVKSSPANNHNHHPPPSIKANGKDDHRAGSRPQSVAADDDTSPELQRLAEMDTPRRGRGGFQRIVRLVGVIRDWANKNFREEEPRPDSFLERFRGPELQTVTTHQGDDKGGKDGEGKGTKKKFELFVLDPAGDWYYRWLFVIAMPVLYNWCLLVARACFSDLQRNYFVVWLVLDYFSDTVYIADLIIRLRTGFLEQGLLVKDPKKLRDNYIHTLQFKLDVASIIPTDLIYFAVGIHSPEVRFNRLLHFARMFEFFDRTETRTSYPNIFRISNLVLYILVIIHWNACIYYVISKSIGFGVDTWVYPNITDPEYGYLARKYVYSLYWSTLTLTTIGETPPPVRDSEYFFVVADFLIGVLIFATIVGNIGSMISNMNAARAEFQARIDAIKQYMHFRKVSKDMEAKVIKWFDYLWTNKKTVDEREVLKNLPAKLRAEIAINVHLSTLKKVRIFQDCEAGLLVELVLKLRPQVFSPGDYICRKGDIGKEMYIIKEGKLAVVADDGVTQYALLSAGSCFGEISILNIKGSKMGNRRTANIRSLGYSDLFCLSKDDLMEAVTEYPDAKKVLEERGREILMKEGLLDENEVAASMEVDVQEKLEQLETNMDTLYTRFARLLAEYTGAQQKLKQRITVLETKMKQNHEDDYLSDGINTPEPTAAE", "test": "Genistein inhibition of closed chimeric channel CHM23", "type": "biochemical, bovine/rat", "in_short": "as §1"}, "[7]": {"details": "after genistein application, saturating cGMP"}}, "note": "Read-outs that look alike come from different tables or passages of the source.", "data": [{"smiles": "O=c1c(-c2ccc(O)cc2)coc2cc(O)cc(O)c12", "note": "[genistein]", "values": [{"measurement": "Ki", "setting": "[1]; closed channels", "value": "4.3 ± 0.9", "unit": "µM"}, {"measurement": "Ki", "setting": "[1]; fully activated channels (saturating cGMP)", "value": "84.1 ± 6.8", "unit": "µM"}, {"measurement": "Hill coefficient of genistein inhibition", "setting": "[1]; closed channels", "value": "1.97 ± 0.08"}, {"measurement": "dissociation of genistein–PTK from closed channels (time)", "setting": "[1]; closed channels", "value": "> 1", "unit": "min"}, {"measurement": "residual current, of maximal current", "setting": "[1]; closed channels pretreated with Ni^2+ and genistein for 1 min", "value": "32.1 ± 3.4", "unit": "%"}, {"measurement": "residual current, of maximal current", "setting": "[1]; closed channels pretreated with genistein alone", "value": "1.3 ± 0.8", "unit": "%"}, {"measurement": "association time constant (τa)", "setting": "[1]; closed channels, 10 μM genistein", "value": "9.1 ± 0.4", "unit": "s"}, {"measurement": "association time constant (τa)", "setting": "[1]; closed channels, 25 μM genistein", "value": "8.9 ± 0.6", "unit": "s"}, {"measurement": "association time constant (τa)", "setting": "[1]; closed channels, 100 μM genistein", "value": "8.6 ± 0.7", "unit": "s"}, {"measurement": "dissociation time constant", "setting": "[1]; closed channels, first of two exponentials, 1-s cGMP puffs every 15 s", "value": 66, "unit": "s"}, {"measurement": "dissociation time constant", "setting": "[1]; closed channels, second of two exponentials, 1-s cGMP puffs every 15 s", "value": 808, "unit": "s"}, {"measurement": "association time constant (τa)", "setting": "[1]; closed channels, single exponential fit, Fig. 2 A, 100 μM genistein", "value": 9.3, "unit": "s"}, {"measurement": "Hill coefficient of genistein inhibition", "setting": "[1]; fully activated channels", "value": "1.02 ± 0.03"}, {"measurement": "association time constant (τa)", "setting": "[1]; fully activated channels, 25 μM genistein", "value": "12.1 ± 0.6", "unit": "s"}, {"measurement": "association time constant (τa)", "setting": "[1]; fully activated channels, 100 μM genistein", "value": "12.6 ± 0.7", "unit": "s"}, {"measurement": "association time constant (τa)", "setting": "[1]; fully activated channels, 250 μM genistein", "value": "12.6 ± 0.9", "unit": "s"}, {"measurement": "association time constant (τa)", "setting": "[1]; fully activated channels, single exponential fit, Fig. 2 B", "value": 13.1, "unit": "s"}, {"measurement": "dissociation time constant", "setting": "[1]; fully activated channels, single exponential, after 1 min preexposure", "value": 14.4, "unit": "s"}, {"measurement": "efficacy of genistein inhibition", "setting": "[1]; fully activated channels, steady-state current in saturating cGMP", "value": "65 ± 6", "unit": "%"}, {"measurement": "change in cGMP sensitivity", "setting": "[1]; genistein applied on fully activated channels", "value": "fourfold decrease"}, {"measurement": "inhibition at 100 µM", "setting": "[1]; read-out: inhibition of macroscopic current", "value": 41, "unit": "%"}, {"measurement": "fraction of steady-state current from channels devoid of genistein–PTK", "setting": "[1]; saturating cGMP plus genistein, Fig. 3 B protocol", "value": "< 60", "unit": "%"}, {"measurement": "effect on single-channel current", "setting": "[2]; 100 μM genistein, saturating cGMP", "value": "unaffected"}, {"measurement": "decrease in the average Po", "setting": "[2]; 100 μM genistein, saturating cGMP, six patches", "value": "39 ± 6", "unit": "%"}, {"measurement": "Po during periods of high activity (bursty pattern)", "setting": "[2]; [7]", "value": "0.4–0.9"}, {"measurement": "duration of high-Po periods", "setting": "[2]; [7]", "value": "15 to 30", "unit": "s"}, {"measurement": "duration of silent periods (Po = 0)", "setting": "[2]; [7]", "value": "10 to 80", "unit": "s"}, {"measurement": "single-channel current (i)", "setting": "[2]; after preexposure to 100 μM genistein, Fig. 6 A", "value": 1.97, "unit": "pA"}, {"measurement": "single-channel current (i)", "setting": "[2]; after preexposure to 100 μM genistein, Fig. 6 B", "value": 1.96, "unit": "pA"}, {"measurement": "Po, intermediate gating mode", "setting": "[2]; after preexposure to 100 μM genistein, all four patches with this mode", "value": "0.39 ± 0.08"}, {"measurement": "decrease of L compared with control", "setting": "[2]; in the presence of genistein", "value": "30–1,000 fold"}, {"measurement": "single-channel current (i)", "setting": "[2]; in the presence of genistein, 2 mM cGMP, −80 mV, Fig. 5 B", "value": 1.97, "unit": "pA"}, {"measurement": "open probability (Po)", "setting": "[2]; in the presence of genistein, 2 mM cGMP, −80 mV, Gaussian fit, Fig. 5 B", "value": 0.529}, {"measurement": "free energy of channel opening (ΔGopening)", "setting": "[2]; one genistein molecule", "value": 0.24, "unit": "kcal/mol"}, {"measurement": "opening allosteric constant (L)", "setting": "[2]; one genistein molecule bound", "value": 0.61}, {"measurement": "opening allosteric constant (L)", "setting": "[2]; two genistein molecules bound", "value": 0.02}, {"measurement": "genistein inhibition", "setting": "[3]", "value": "complete inhibition"}, {"measurement": "effect of domain switch on genistein inhibition", "setting": "[4]", "value": "had no effect"}, {"measurement": "genistein inhibition", "setting": "[5]", "value": "fully inhibited"}, {"measurement": "inhibition of closed channels", "setting": "[6]", "value": 99, "unit": "%"}]}]}
